A3A deaminase: APOBEC3A ssDNA deaminase inhibitors, primary screen, selectivity assay for APOBEC3G inhibitor project, biochemical, FAM/TAMRA oligo cleavage fluorescence; inhibition, % at 20 µM; DNA dC->dU-editing enzyme APOBEC-3A (Homo sapiens), P31941; recombinant A3A, FAM/TAMRA ssDNA deamination fluorescence; hit rate 0.41% among 330,000; AID 493011, 2011;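 active = at least 40% inhibition at 20 µM here, with at most 30% in a related deaminase screen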
Target sequence (P31941 whole entry, looked up): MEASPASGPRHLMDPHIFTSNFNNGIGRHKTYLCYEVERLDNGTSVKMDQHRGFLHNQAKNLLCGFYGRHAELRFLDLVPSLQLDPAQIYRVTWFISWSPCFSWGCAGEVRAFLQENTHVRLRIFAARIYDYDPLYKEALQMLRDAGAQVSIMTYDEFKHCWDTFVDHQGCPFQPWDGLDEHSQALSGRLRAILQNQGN
FN deposit inh: inhibitors of fibronectin matrix deposition, primary screen, AH1F cells, Alexa488-fibronectin fluorescence, plate reader. AH1F fibroblasts, overnight. inhibition, % at 12.6 µM. hit rate 0.086% among 350,000;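 active = mean inhibition across replicates of 30% or more, regardless of how many single replicates reach that level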
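Schedule: 1 h cell adhesion before compound, then overnight fibronectin incubation; test system: AH1F fibroblast monolayer depositing Alexa488-labelled fibronectin into matrix; quantity: 10000 AH1F cells per well; probe or stimulus: fluorescent fibronectin at 24 nM final; signal: fluorescence, ex 485 nm, em 525 nm; evaluation: percent inhibition as loss of matrix-bound fibronectin fluorescence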
A3G deaminase: APOBEC3G DNA deaminase inhibitors, primary screen, biochemical, fluorescence, single-stranded DNA substrate, uHTS. inhibition, % at 20 µM. recombinant A3G, ssDNA deamination FAM/TAMRA fluorescence. DNA dC->dU-editing enzyme APOBEC-3G (Homo sapiens), Q9HC16. hit rate 0.28% among 330,000;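 active = inhibition of at least 40% at 20 µM, with no more than 30% in the related APOBEC3A deaminase screen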
ABHD5 PLIN5 PPI: ABHD5-PLIN5 interaction inhibitors, primary screen, cell lysate, split luciferase complementation, luminescence | Split G. princeps luciferase complementation, 4 h | inhibition, % at 4 µM | hit rate 0.78% among 360,000 | AID 602281, 2012;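 active = inhibition above the mean inhibition across every tested compound plus 3 SD, cut at about 22% in these data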
ABHD5-PLIN5 conf: ABHD5-PLIN5 interaction inhibitors, confirmation, biochemical, luminescence; shares compounds with ABHD5 PLIN5 PPI; inhibition, % at 4 µM; hit rate 67% among 2,200; AID 651612, 2012; in the data active = inhibition above about 23%
HNF4 split-luc: HNF4 dimerization inhibitors, counter-screen for ABHD5-PLIN5 interaction inhibitor project, biochemical, split-luciferase complementation, luminescence; shares compounds with ABHD5 PLIN5 PPI; inhibition, % at 4 µM; hit rate 77% among 2,200;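 active = mean inhibition across replicate wells exceeding the computed hit threshold, cut at about 13% in these data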;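 also: light from luciferase halves that rejoin when HNF4 fusion proteins dimerize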
Target sequence (P41235 whole entry, looked up, the tested form may be a part): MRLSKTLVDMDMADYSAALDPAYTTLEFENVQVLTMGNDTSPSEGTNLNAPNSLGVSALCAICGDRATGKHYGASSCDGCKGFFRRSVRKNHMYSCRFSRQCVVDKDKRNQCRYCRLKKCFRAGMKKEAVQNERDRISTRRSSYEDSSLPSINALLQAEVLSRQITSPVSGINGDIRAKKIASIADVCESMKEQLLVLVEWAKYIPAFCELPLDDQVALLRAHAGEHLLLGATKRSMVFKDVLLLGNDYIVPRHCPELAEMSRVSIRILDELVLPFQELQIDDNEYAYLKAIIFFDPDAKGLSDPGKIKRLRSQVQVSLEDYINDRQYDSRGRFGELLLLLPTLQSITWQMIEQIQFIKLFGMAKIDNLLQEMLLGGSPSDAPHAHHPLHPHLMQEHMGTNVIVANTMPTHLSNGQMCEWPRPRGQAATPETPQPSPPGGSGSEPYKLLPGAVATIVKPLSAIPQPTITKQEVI
A number is an active result; 0 = inactive; - = no result given. Sampled rows, rich in hits. Any-hit rate of the full collection: about 1.2%.

SMILES	A3A deaminase	FN deposit inh	A3G deaminase	ABHD5 PLIN5 PPI	ABHD5-PLIN5 conf	HNF4 split-luc
Cc1cc(C)nc(N2N=C(C(C)(C)C)CC2=O)n1	0	-	0	37	0	26
O=C(/C=C/c1ccccc1)/C=C/c1ccccc1	0	0	0	73.9	98.9	91.8
O=c1/c(=C/c2ccccn2)sc2nc3ccccc3n12	0	-	0	0	-	-
O=C(COC(=O)c1cc(-c2ccc(Cl)s2)nc2ccccc12)NCc1ccco1	0	-	0	37.8	59.0	55.8
CN1CCN(S(=O)(=O)c2cccc(C(=O)Nc3ccccc3N3CCCCC3)c2)CC1	0	0	0	0	-	-
O=C(C[C@H]1CC[C@H](NS(=O)(=O)c2ccccc2)[C@H](CO)O1)N1CCC(Cc2ccccc2)CC1	-	0	-	-	-	-
CC(=O)Cc1cc(O)c2ccccc2c1OC(=O)c1ccc(Br)cc1	0	0	0	73.3	82.9	12.9
O=C(CC(Sc1ccc(Br)cc1)C(=O)O)c1ccc(F)cc1 (configuration not stated)	0	0	0	66	42	80
CN(C)CCCN(C(=O)c1ccc2c(c1)CCCC2)c1nc2ccc(Cl)cc2s1	0	0	0	28	0	0
COc1ccc(-c2sc3cc(OC)ccc3c2-c2ccc(OCCN3CCCCC3)cc2)cc1	-	0	-	24.5	0	0
COc1cccc(CNC(=O)c2cc3c(c(-c4cccc(-c5ccncc5)c4)n2)[C@H](CCO)N([S@@](=O)C(C)(C)C)C3)c1	-	0	-	-	-	-
COc1ccc(C[C@@H]2CCc3cnnn3COC[C@H](CC(C)C)NC2=O)cc1	-	0	-	-	-	-
Cc1ccc(Nc2cc(C)nc(NCc3ccccc3)n2)cc1	0	0	0	23	0	15
O=C(C1CC1)N1C[C@@H]2N[C@H](C1)C2c1ccc(-c2cccc(F)c2)cc1 (some centres not stated)	-	0	-	-	-	-
COc1ccc(-c2sc3ccccc3c2-c2ccc(OCCN3CCCCC3)cc2)cc1	0	0	0	0	-	-
C[C@@H]1CN([C@H](C)CO)C(=O)c2cc(NS(=O)(=O)c3cn(C)cn3)ccc2O[C@H]1CN(C)C(=O)NC1CCCCC1	-	0	-	-	-	-
O=S(=O)(Nc1nc2ccccc2nc1NCc1ccco1)c1ccc(F)cc1	0	0	0	24.7	0	0
O=C(NCc1ccccc1)C(c1ccccc1)n1c(=O)c(-c2ccco2)nc2ccccc21 (configuration not stated)	-	0	-	74	48	0
C/C=C/c1ccc([C@@H]2[C@H](CO)N(C(C)=O)C23CN(C(=O)NC2CCCC2)C3)cc1	-	0	-	-	-	-
CC(=O)c1ccc(-n2c(CCC(=O)O)ccc2-c2cccs2)cc1	0	-	0	31.8	0	49.5
Cc1cc(C)c2nc(N(CCCN(C)C)C(=O)c3ccc4c(c3)OCCO4)sc2c1	0	0	0	26.8	0	0
CSc1nc(O)c(C(c2ccc(O)cc2)c2c(O)nc(SC)[nH]c2=O)c(=O)[nH]1	0	0	0	50	83	81
CC(C)c1ccc(C2C3=C(CC(C)(C)CC3=O)NC3=C2C(=O)c2ccccc23)cc1 (configuration not stated)	0	-	0	29.3	42.5	62.7
Nc1ccc(N2CCCCC2)c(S(=O)(=O)Nc2ccccc2Cl)c1	0	0	0	0	-	-
O=C(/C=C/c1ccc2c(c1)OCCO2)c1ccccc1	0	0	0	26.6	56.3	43.4
SMILES	A3A deaminase	FN deposit inh	A3G deaminase	ABHD5 PLIN5 PPI	ABHD5-PLIN5 conf	HNF4 split-luc
CO[C@@H]1CN(C)C(=O)c2ccc(NC(C)=O)cc2OC[C@H](C)N(Cc2ccccc2F)C[C@H]1C	-	0	-	-	-	-
Cc1ccccc1S(=O)(=O)N1CC[C@@H]2[C@@H](CO)Nc3ccc(C#Cc4ccccc4)cc3[C@@H]21	-	0	-	-	-	-
CC(C)NC(=O)Nc1ccc2c(c1)C(=O)N([C@H](C)CO)C[C@H](C)[C@@H](CN(C)Cc1ccc(Cl)c(Cl)c1)O2	-	0	-	-	-	-
S=c1[nH]nc(Nc2cccc(Cl)c2)s1	0	0	0	0	-	-
C=C(C)Cn1c(CCn2c3ccccc3c3ccccc32)n[nH]c1=S	0	0	0	0	-	-
COC(C/C=C/C(=O)[C@H](C)OCc1ccccc1)OC	0	-	0	30	55	55
COc1cc(OC)cc(C(=O)NC(=S)N(Cc2ccccc2)C(C)C)c1	0	0	0	45	70	0
Clc1ccc(Cl)c(OCCCCNCc2ccccc2)c1	0	0	0	27.2	0	0
COc1ccc(NC(=O)c2cc3ccccc3cc2O)cc1	0	0	0	48	53	22
Cc1ccccc1Nc1nc2nonc2nc1N1CCOCC1	-	0	-	24.8	0	0
COc1ccc(OC)c(/C=C/C(=O)c2ccc(Cl)cc2)c1	0	-	0	49.4	71.6	55.1
CCC(=O)NC[C@H]1[C@H](c2ccc(C3=CCCC3)cc2)[C@H](CO)N1C(=O)C1CC1	-	0	-	-	-	-
CO[C@@H](CN(C)S(=O)(=O)c1cn(C)cn1)[C@H](C)CN(C(=O)Nc1ccc(F)cc1)[C@H](C)CO	-	0	-	-	-	-
COc1ccc(OC)c2sc(NC(=O)C3=COCCO3)nc12	0	0	0	38	0	0
C[C@H]1CC=CC[C@@H](c2ccc(F)cc2)NC(=O)[C@H](C)N(C)C(=O)c2ccccc2O1 (mixture of isomers)	-	0	-	-	-	-
C[C@@H]1CN([C@@H](C)CO)S(=O)(=O)c2ccc(C#CC3CC3)cc2O[C@@H]1CN(C)C(=O)c1ccccn1	-	0	-	-	-	-
Cc1ccc(-c2nc(C)sc2CC(=O)NCc2ccco2)cc1	-	0	-	27.5	26.8	32.6
COc1ccc(C(=O)/C=C/c2ccc3c(c2)OCCO3)cc1	0	0	0	0	-	-
Cc1cccc(S(=O)(=O)C(C#N)c2nc3ccccc3nc2N2CCCC2)c1 (configuration not stated)	0	-	0	0	-	-
S=c1[nH]nc(-c2cc(-c3ccccc3)n[nH]2)n1/N=C/c1ccc(Cl)cc1	0	0	0	0	-	-
CCCNC(=O)Nc1ccc2c(c1)C(=O)N(C)[C@H]1CC[C@H](CC(=O)Nc3ccccc3F)O[C@@H]1CO2	-	0	-	-	-	-

Screens (PubChem BioAssay)
